In ChEMBL document CHEMBL3797150, “Lupeol Isolated from Sorbus commixta Suppresses 1α,25-(OH)2D3-Mediated Osteoclast Differentiation and Bone Loss in Vitro and in Vivo” (J Nat Prod, 2016) one finds inhibition and Activity data, which are given here for 1 molecule.

Each structure is given as a SMILES string. Calls of active or inactive are those of the source. The rule behind the calls is not given here.

For series [1], the system named is Calvarial osteoblast. Briefly: Inhibition of 1alpha,25-(OH)2D3-induced osteoclasts differentiation in mouse calvarial osteoblasts cocultured with mouse bone marrow macrophages incubated for 6 days by TRAP staining based microscopy. It counts as functional, cell-based. The essentials:
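Bone marrow cells (1 × 10^7) cocultured 6 days with calvarial osteoblasts (1 × 10^6) in α-MEM with 10% FBS and 0.1 μM 1α,25-(OH)2D3. Cells fixed in formaldehyde and ethanol–acetone, then TRAP-stained; TRAP-positive cells with three or more nuclei counted as osteoclasts.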

Series [2] is described as follows: Cytotoxicity against mouse calvarial osteoblasts assessed as cell viability at 1 to 20 uM after 2 to 4 days by MTT assay. Format: cell-based. To be noted: calvarial osteoblast. The essentials: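 Primary calvarial osteoblasts from 1–2-day-old newborn mice (serial collagenase/dispase digests, fractions 2–5) exposed to 1, 5, 10, 20 μM for 2 days, or kept for at least 4 days with medium changed every 2–3 days; viability by MTT. Mean ± SD of three independent experiments.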

Series [3] is described as follows: Downregulation of 1alpha,25-(OH)2D3-induced RANKL mRNA expression in mouse calvarial osteoblasts at 5 and 10 uM after 24 hrs by RT-PCR method. It counts as functional, cell-based. To be noted: Calvarial osteoblast. In a few lines: (§1)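 Calvarial osteoblasts from newborn mice grown 24 h in α-MEM with 10% FBS and 0.1 μM 1α,25-(OH)2D3, with or without compound. Total RNA reverse-transcribed, then PCR for RANKL (587 bp), OPG (720 bp), M-CSF (516 bp) and GAPDH (452 bp) as control. Products run on 2% agarose with ethidium bromide; three independent experiments.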

Series [4] has as its system Calvarial osteoblast. Nature of the series: Effect on 1alpha,25-(OH)2D3-induced OPG mRNA expression in mouse calvarial osteoblasts at 5 and 10 uM after 24 hrs by RT-PCR method. It counts as functional, cell-based. In a few lines: as §1
Series [5] concerns Calvarial osteoblast. Nature of the series: Effect on 1alpha,25-(OH)2D3-induced M-CSF mRNA expression in mouse calvarial osteoblasts at 5 and 10 uM after 24 hrs by RT-PCR method. It counts as functional, cell-based. The essentials:
as §1

Series [6] relates to Osteoclast. Nature of the series: Induction of disruption of 1alpha,25-(OH)2D3/PGE2-induced F-actin ring formation in mouse osteoclasts obtained from coculturing mouse calvarial osteoblasts with mouse bone marrow macrophages at 20 uM after 48 hrs by Alexa Fluor 488-conjugated phalloidin staining based fluorescence microscopy. Format: functional, cell-based. The essentials: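 Bone marrow cells and calvarial osteoblasts cocultured 6–7 days on collagen with 0.1 μM 1α,25-(OH)2D3 or 10 μM PGE2; mature osteoclasts released with 0.2% collagenase (37 °C, 30 min). Treated 48 h, fixed in paraformaldehyde, F-actin rings stained with Alexa Fluor 488-phalloidin and viewed by fluorescence microscopy at 100×.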

Series [7] has as its system Osteoclast. Nature of the series: Inhibition of bone resorption in mouse osteoclasts obtained from coculturing mouse calvarial osteoblasts with mouse bone marrow macrophages assessed as inhibition of pit formation at 20 uM after 48 hrs by Mayer's hematoxylin staining based light microscopy. Format: functional, cell-based. In a few lines:
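Mature osteoclasts from collagen-gel cocultures (0.1 μM 1α,25-(OH)2D3 or 10 μM PGE2; collagenase release) replated on dentin slices with compound for 48 h. Cells removed, slices stained with Mayer's hematoxylin, pits counted per slice by light microscopy at 100×; three independent experiments.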

The nature of series [8]: Downregulation of RANKL-induced ERK phosphorylation in mouse bone marrow macrophages after 15 mins by Western blot analysis in presence of M-CSF. In a few lines: (§2)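 Bone marrow macrophages from tibiae of 4–6-week ICR males, taken as cells adherent after 16–20 h in 50 ng/mL M-CSF. Treated with compound plus RANKL for 15 min, then lysed; phospho and total ERK, JNK and p38 detected by Western blot with ECL.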
In general terms: A western blot detects proteins with antibodies after separation by electrophoresis.

Series [9] is described as follows: Downregulation of RANKL-induced JNK phosphorylation in mouse bone marrow macrophages after 15 mins by Western blot analysis in presence of M-CSF. In a few lines: as §2
Series [10] in a line: Downregulation of RANKL-induced p38 MAPK phosphorylation in mouse bone marrow macrophages after 15 mins by Western blot analysis in presence of M-CSF. The essentials: as §2
The target of series [11] is T1, NF-kappa-B inhibitor alpha (Mus musculus) (UniProt Q9Z1E3).
T1 sequence (whole entry): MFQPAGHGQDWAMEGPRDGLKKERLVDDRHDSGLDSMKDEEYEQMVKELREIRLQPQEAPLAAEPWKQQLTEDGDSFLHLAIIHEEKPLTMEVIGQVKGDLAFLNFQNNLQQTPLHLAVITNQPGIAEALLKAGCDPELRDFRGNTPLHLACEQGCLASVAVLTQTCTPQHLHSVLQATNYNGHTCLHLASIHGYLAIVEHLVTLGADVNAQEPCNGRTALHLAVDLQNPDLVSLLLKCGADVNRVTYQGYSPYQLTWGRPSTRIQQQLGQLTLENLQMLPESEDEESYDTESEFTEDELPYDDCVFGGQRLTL
Nature of the series: Downregulation of RANKL-induced IkappaB alpha phosphorylation in mouse bone marrow macrophages at 5 to 20 uM after 30 mins by Western blot analysis in presence of M-CSF.

Series [12] concerns the target Transcription factor p65 (Mus musculus) (UniProt Q04207). Nature of the series: Downregulation of RANKL-induced p65 phosphorylation in mouse bone marrow macrophages at 5 to 20 uM after 30 mins by Western blot analysis in presence of M-CSF.
Series [13] in a line: Downregulation of RANKL-induced c-fos levels in mouse bone marrow macrophages at 5 to 20 uM after 24 hrs by Western blot analysis in presence of M-CSF. It counts as functional, cell-based. The settings on record: Macrophage. In a few lines:
(§3)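 Bone marrow macrophages made with 50 ng/mL M-CSF, exposed to compound and RANKL for 24 h; c-Fos and NFATc1 protein by Western blot, β-actin as loading control, ECL detection.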

Series [14] is described as follows: Downregulation of RANKL-induced NFATc1 levels in mouse bone marrow macrophages at 5 to 20 uM after 24 hrs by Western blot analysis in presence of M-CSF. It counts as functional, cell-based. To be noted: Macrophage. The essentials: as §3
The species named for series [15] is Mus musculus. Briefly: Decrease in 1alpha,25-(OH)2D3-induced RANKL levels in hypercalcemic C57BL/6 mouse serum at […] […] by ELISA method. It counts as functional, organism-based. In a few lines: (§4)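 C57BL/6 males, 6 weeks old, groups of five; 1α,25-(OH)2D3 given subcutaneously on three consecutive days, then PBS or compound at 25 or 100 μg/kg/day for 3 days; sacrifice on day 8. Serum calcium and phosphate by colorimetric kits, RANKL by ELISA; mean ± SD, Student's t test.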

The species named for series [16] is Mus musculus. Nature of the series: Decrease in 1alpha,25-(OH)2D3-induced calcium levels in hypercalcemic C57BL/6 mouse serum at […] for […]. It counts as functional, organism-based. In a few lines: as §4
For series [17], the species on record is Mus musculus. Nature of the series: Decrease in 1alpha,25-(OH)2D3-induced phosphate levels in hypercalcemic C57BL/6 mouse serum at […]/day […]. Format: functional, organism-based. The essentials: as §4
Series [18] has as its system Mus musculus. Nature of the series: Decrease in 1alpha,25-(OH)2D3-induced OPG levels in hypercalcemic C57BL/6 mouse serum at 5 to 100 ug/kg/day for 5 days. It counts as functional, organism-based.
Series [19] concerns the target Transcription factor p65 (Mus musculus) (UniProt Q04207). Nature of the series: Downregulation of RANKL-induced p65 nuclear translocation in mouse bone marrow macrophages at 5 to 20 uM after 30 mins by Western blot analysis in presence of M-CSF.
The subject of series [20] is primary calvarial osteoblasts (Mus musculus). Briefly: Induction of primary calvarial osteoblasts differentiation assessed as […] in alkaline phosphatase activity using p-nitrophenyl phosphate as substrate at 10 to 20 uM after 4 days.
Series [21] shares this test system. Nature of the series: Induction of primary calvarial osteoblasts differentiation assessed as alkaline phosphatase activity at 1 to 20 uM using p-nitrophenyl phosphate as substrate after 7 to 14 days in presence of 1alpha,25-(OH)2D3.

Sequence of Transcription factor p65 (Mus musculus) (Q04207 whole entry): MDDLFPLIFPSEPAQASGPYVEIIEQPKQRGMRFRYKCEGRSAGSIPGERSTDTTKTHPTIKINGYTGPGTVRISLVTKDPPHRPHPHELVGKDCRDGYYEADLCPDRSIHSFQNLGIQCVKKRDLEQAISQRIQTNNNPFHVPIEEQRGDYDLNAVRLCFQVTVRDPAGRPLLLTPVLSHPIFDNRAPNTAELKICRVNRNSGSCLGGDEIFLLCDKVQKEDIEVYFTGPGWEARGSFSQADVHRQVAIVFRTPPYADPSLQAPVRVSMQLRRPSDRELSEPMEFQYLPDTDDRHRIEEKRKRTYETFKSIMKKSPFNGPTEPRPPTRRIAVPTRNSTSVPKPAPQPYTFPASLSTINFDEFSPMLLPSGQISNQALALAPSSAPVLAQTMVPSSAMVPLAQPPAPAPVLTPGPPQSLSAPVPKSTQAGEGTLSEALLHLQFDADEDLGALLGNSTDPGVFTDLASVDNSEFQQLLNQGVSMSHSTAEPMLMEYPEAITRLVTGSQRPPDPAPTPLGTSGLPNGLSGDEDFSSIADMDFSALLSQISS

Regarding `C=C(C)[C@@H]1CC[C@]2(C)CC[C@]3(C)[C@H](CC[C@@H]4[C@@]5(C)CC[C@H](O)C(C)(C)[C@@H]5CC[C@]43C)[C@@H]12` [LUPEOL], the inhibition result (in the series on Calvarial osteoblast [1]; with Osteoclast [7]; in [19]) was “Active” in each case. In series [2], the Activity entry is recorded as “Non-toxic”. The outcome (in series [3]; in the series with Osteoclast [6]; in series [11]; in series [12]; in series [13]; in series [14]) was Active. Besides, the result (in the series filed under Mus musculus [15]; in series [20]) was Active. Moreover, the result (in the series with Calvarial osteoblast [4]; in the series on Calvarial osteoblast [5]; in the series filed under Mus musculus [16]; in the series listed under Mus musculus [17]; in the series with Mus musculus [18]; in [21]) was inactive. The inhibition entry in series [8] and in series [10] was “Dose-dependent effect” throughout. Besides, the inhibition result in [9] is “inactive”.
